Experimental data reported in publication PMC4593509 (Medicinal chemistry research : an international journal for …, 2015).
In brackets after ≈: the same amount, converted by molar mass. Like-named read-outs stand apart in the source and are kept apart here.

What was measured:
NCI-H460 = assay: MTT assay, cell viability after 72 h; type: cell-based, human; conditions: read-out: IC50 (at day 3)
Method in brief: (§1)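 Cells were kept in RPMI-1640 with 10% FBS at 37 °C and 5% CO₂, grown to confluency, seeded at 5,000–7,000 per well, and incubated 24 h. Medium was replaced with medium holding test compound, diluted from a 1% DMSO/water suspension, in six replicates each in triplicate. After 72 h, MTT in PBS was added for 4 h. Medium was then removed, formazan dissolved in DMSO, and OD read at 540 nm.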

HCC827 = assay: MTT assay, cell viability after 72 h; type: cell-based, human; conditions: read-out: IC50 (at day 3)
Method in brief: as §1

[1] = test system: NSCLC cell lines NCI-H460, NCI-H1975, and HCC827; assay: MTT assay, values stated for the whole panel of NSCLC cell lines; type: cell-based, human; conditions: for IC50: Homo sapiens, 72 h, read-out: IC50 values against the panel of cancer cell lines
Method in brief: as §1

[2] = Water solubility from a filtered saturated solution, by weight; type: physicochemical; conditions: for solubility: thermodynamic from solid
NCI-H1975 = assay: MTT assay, cell viability after 72 h; type: cell-based, human; conditions: read-out: IC50 (at day 3)
Method in brief: as §1

NCI-H460 cell line = assay: Annexin V; type: cell-based, human; conditions: H460 cells, treatment 6 h; IC23 and cisplatin at 40 μM
Method in brief: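 NCI-H460 cells were seeded at 1×10^5 per well and left to adhere overnight. Test compound or cisplatin (40 µM) was diluted into medium from a 1% DMSO/water solution, and untreated controls got fresh medium, with 2 wells per treatment. After exposure, cells were washed twice in cold PBS and stained with FITC-Annexin V and PI in 1× binding buffer for 15 min at room temperature in the dark. Imaging used fluorescence microscopy at 10× and 20×.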

[3] = test system: PARP and caspase-3 in NCI-H460 cells; assay: Western blotting of apoptotic proteins caspase-3 and PARP; type: cell-based, human; conditions: H460 cells, 5 μM, 36 h
Method in brief: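 Confluent NCI-H460 cells, seeded at 1×10^5 per well in RPMI-1640 with 10% FBS and 1% pen-strep, were serum-starved 24 h, then treated. Cells were lysed in ice-cold Tris pH 7.5/Triton X-100 buffer with protease/phosphatase inhibitors. Equal lysate amounts were run on 4–12% SDS-PAGE and moved to PVDF, then probed with PARP, caspase-3 and GAPDH antibodies (1:1,000, 4 °C overnight) and HRP anti-rabbit (1:5,000). Detection was by ECL, with GAPDH reprobe for normalization and cisplatin lysates as control.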

SMILES	IC50 (NCI-H460; Homo sapiens, NCI-H460, 72 h) [µM]	IC50 (HCC827; Homo sapiens, HCC827, 72 h) [µM]	IC50 [1] [µM]	solubility ([2]; water) [µg/mL]	IC50 (NCI-H1975; Homo sapiens, NCI-H1975, 72 h) [µM]	also measured
CCn1c[n+](Cc2ccc3ccccc3c2)c(Cl)c1Cl.[Br-] [Compound 1, 4,5-dichloro-1-ethyl-3-(naphthalen-2-ylmethyl)-imidazolium bromide]	26	> 30	≥ 19	13500	> 30	–
CCCn1c[n+](Cc2ccc3ccccc3c2)c(Cl)c1Cl.[Br-] [Compound 2, 4,5-dichloro-3-(naphthalen-2-ylmethyl)-1-propylimidazolium bromide]	19	> 30	≥ 19	5200	22	–
CC(C)n1c[n+](Cc2ccc3ccccc3c2)c(Cl)c1Cl.[Br-] [Compound 3, 4,5-dichloro-1-isopropyl-3-(naphthalen-2-ylmethyl)imidazolium bromide]	> 30	> 30	≥ 19	10800	20	–
CCCCn1c[n+](Cc2ccc3ccccc3c2)c(Cl)c1Cl.[Br-] [Compound 4, 1-butyl-4,5-dichloro-3-(naphthalen-2-ylmethyl)-imidazolium bromide]	13	12	–	5700	10	–
CCCCCn1c[n+](Cc2ccc3ccccc3c2)c(Cl)c1Cl.[Br-] [Compound 5, 4,5-dichloro-3-(naphthalen-2-ylmethyl)-1-pentylimidazolium bromide]	10	12	10 to 12	3100	12	–
CCCCCCn1c[n+](Cc2ccc3ccccc3c2)c(Cl)c1Cl.[Br-] [Compound 6, 4,5-dichloro-1-hexyl-3-(naphthalen-2-ylmethyl)-imidazolium bromide]	5	8	≤ 10	1400	5	–
CCCCCCCn1c[n+](Cc2ccc3ccccc3c2)c(Cl)c1Cl [Compound 7, 4,5-dichloro-1-heptyl-3-(naphthalen-2-ylmethyl)-imidazolium bromide]	6	6	≤ 10	–	4	–
CCCCCCCCCn1c[n+](Cc2ccc3ccccc3c2)c(Cl)c1Cl.[Br-] [Compound 8, 4,5-dichloro-3-(naphthalen-2-ylmethyl)-1-nonylimidazolium bromide]	10	3	≤ 10	300	3	–
CCCCCCCCCCCCn1c[n+](Cc2ccc3ccccc3c2)c(Cl)c1Cl [Compound 9, 4,5-dichloro-1-dodecyl-3-(naphthalen-2-ylmethyl)-imidazolium bromide]	5	–	≤ 10	–	4	–
Clc1c(Cl)[n+](Cc2ccccc2)cn1Cc1ccccc1 [Compound 10, 1,3-dibenzyl-4,5-dichloroimidazolium bromide]	> 30	> 30	–	–	> 30	–
Clc1c(Cl)[n+](Cc2ccc3ccccc3c2)cn1Cc1ccccc1 [Compound 11, 1-benzyl-4,5-dichloro-3-(naphthalen-2-ylmethyl)-imidazolium bromide]	15	15	12 to 15	–	12	–
[Br-].c1ccc2cc(Cn3cc[n+](Cc4ccc5ccccc5c4)c3)ccc2c1 [Compound 12, 1,3-bis(naphthalen-2-ylmethyl)imidazolium bromide]	4	9	–	–	6	stage of apoptosis (Annexin V / PI) (NCI-H460 cell line): early stages of apoptosis
c1ccc2cc(Cn3c[n+](Cc4ccc5ccccc5c4)c4ccccc43)ccc2c1 [Compound 13, 1,3-bis(naphthalen-2-ylmethyl)benzimidazolium bromide]	3	5	–	–	4	–
Cn1c(=O)c2c(ncn2Cc2ccc3ccccc3c2)n(C)c1=O [Compound 14, 1,3-dimethyl-7-(naphthalen-2-ylmethyl)xanthine]	8	28	–	800 (≈ 2500 µM)	12	–
Cn1c(=O)c2c(n(C)c[n+]2Cc2ccc3ccccc3c2)n(C)c1=O.[I-] [Compound 15, 1,3,9-trimethyl-7-(naphthalen-2-ylmethyl)xanthinium iodide]	–	–	–	–	–	IC50 (NCI-H460; NCI-H460, 72 h exposure, MTT): > 30 µM; IC50 (HCC827; HCC827, 72 h exposure, MTT): > 30 µM; anti-tumor activity against the three cell lines ([1]; NCI-H460, NCI-H1975, HCC827, result in words): no observable anti-tumor activity; H2O solubility ([2]; water, saturated solution stirred for several hours, filtered): 2600 µg/mL; IC50 (NCI-H1975; NCI-H1975, 72 h exposure, MTT): > 30 µM
Clc1ncn(CCc2cccc3ccccc23)c1Cl [Compound 16, 4,5-dichloro-1-(2-(naphthalen-1-yl)ethyl)-imidazole]	–	–	–	–	–	IC50 (NCI-H460; NCI-H460, 72 h exposure, MTT): > 30 µM; IC50 (HCC827; HCC827, 72 h exposure, MTT): > 30 µM; IC50 (NCI-H1975; NCI-H1975, 72 h exposure, MTT): > 30 µM
Clc1c(Cl)[n+](CCc2cccc3ccccc23)cn1CCc1cccc2ccccc12.[Br-] [Compound 17, 4,5-dichloro-1,3-bis(2-(naphthalen-1-yl)ethyl)-imidazolium bromide]	8	11	–	400	8	–
Clc1c(Cl)[n+](Cc2ccc3ccccc3c2)cn1CCc1cccc2ccccc12.[Br-] [Compound 18, 4,5-dichloro-1-(2-(naphthalen-1-yl)ethyl)-3-(naphthalen-2-ylmethyl)-imidazolium bromide]	5	7	–	100	6	water solubility compared to IC23 ([2]; result in words): did not show a significant increase
Clc1c(Cl)[n+](Cc2ccccc2)cn1CCc1cccc2ccccc12 [Compound 19, 3-benzyl-4,5-dichloro-1-(2-(naphthalen-1-yl)ethyl)-imidazolium bromide]	12	> 30	–	–	14	–
Clc1ncn(CCc2ccc3ccccc3c2)c1Cl [Compound 20, 4,5-dichloro-1-(2-(naphthalen-2-yl)ethyl)-imidazole]	> 30	> 30	–	–	> 30	–
Clc1c(Cl)[n+](CCc2ccc3ccccc3c2)cn1CCc1ccc2ccccc2c1 [Compound 21, 4,5-Dichloro-1,3-bis(2-(naphthalen-2-yl)ethyl)-imidazolium bromide]	8	8	–	–	8	–
Clc1c(Cl)[n+](Cc2ccc3ccccc3c2)cn1CCc1ccc2ccccc2c1 [Compound 22, 4,5-dichloro-1-(2-(naphthalen-2-yl)ethyl)-3-(naphthalen-2-ylmethyl)-imidazolium bromide]	4	9	–	–	7	–
Clc1c(Cl)[n+](Cc2ccc3ccccc3n2)cn1Cc1ccc2ccccc2c1.[Br-] [Compound 23, 4,5-dichloro-1-(naphthalen-2-ylmethyl)-3-(quinolin-2-ylmethyl)imidazolium bromide]	10	9	–	900	5	increase in aqueous solubility from IC23 ([2]; relative to IC23): ≥ 10 fold
N.N.[Cl][Pt][Cl] [cisplatin, reference compound]	–	–	–	–	–	stage of apoptosis (Annexin V / PI) (NCI-H460 cell line): early-stage apoptosis; IC50 (NCI-H460; NCI-H460, 72 h exposure, MTT): 3 µM; IC50 (HCC827; HCC827, 72 h exposure, MTT): 4 µM; PARP-1 cleavage and amount of procaspase-3 [3]: both PARP-1 cleavage and a reduced amount of procaspase-3; IC50 (NCI-H1975; NCI-H1975, 72 h exposure, MTT): 10 µM
